{"data": "Measured values of several laboratories", "cell line": "HT-29", "observed": "cell growth or viability", "note": "Compare with care: the assays were run in different laboratories."}
{"Structure (SMILES)": "CN1C(=O)/C(=N\\NC(=O)c2cc3ccccc3[nH]2)c2ccccc21", "setting": "30 µM", "inhibition": "78.5%"}
{"Structure (SMILES)": "COc1ccc2c(c1)C(=NNc1nc(-c3ccc(OC)c(OC)c3)nc3ccccc13)C(=O)N2", "setting": "30 µM", "inhibition": "6.2%"}
{"Structure (SMILES)": "COc1cccc2c1C(=O)c1c(O)c3c(c(O)c1C2=O)C[C@@](O)(C(=O)CO)C[C@@H]3O[C@H]1C[C@H](N)[C@H](O)[C@H](C)O1", "assay": "SRB", "setting": "10 µg/mL, 48 h", "inhibition": "97.1%"}
{"Structure (SMILES)": "COc1ccc2c(c1)C(=NNc1nnc(Cc3ccccc3)c3ccccc13)C(=O)N2", "setting": "30 µM", "inhibition": "9.3%"}
{"Structure (SMILES)": "COc1ccc2c(c1)/C(=N/NC(=O)c1cc3ccccc3[nH]1)C(=O)N2", "setting": "30 µM", "inhibition": "36.5%"}
{"Structure (SMILES)": "COc1ccc(C(=O)/C=C/c2cccc(Br)c2)cc1S(N)(=O)=O", "assay": "SRB", "setting": "10 µM", "inhibition": "156%"}
{"Structure (SMILES)": "CN1C(=O)/C(=N\\NC(=O)c2cc3ccccc3[nH]2)c2cc(F)ccc21", "setting": "30 µM", "inhibition": "91.3%"}
{"Structure (SMILES)": "COc1ccc(-c2nc(NN=C3C(=O)Nc4ccccc43)c3ccccc3n2)cc1OC", "setting": "30 µM", "inhibition": "38.1%"}
{"Structure (SMILES)": "COc1ccc(C(=O)/C=C/c2c(F)cccc2Cl)cc1S(N)(=O)=O", "assay": "SRB", "setting": "10 µM", "inhibition": "92%"}
{"Structure (SMILES)": "COc1cc2ncnc(NN=C3C(=O)Nc4ccc(F)cc43)c2cc1OC", "setting": "10 µM", "inhibition": "13.2%"}
{"Structure (SMILES)": "O=C1Nc2ccccc2/C1=N/NC(=O)c1cc2ccccc2[nH]1", "setting": "30 µM", "inhibition": "75.4%"}
{"Structure (SMILES)": "O=C1Nc2ccccc2C1=NNc1nnc2n1N=C(c1ccccc1)CS2", "assay": "SRB", "setting": "10 µM", "inhibition": "28%"}
{"Structure (SMILES)": "O=C1Nc2ccc(Br)cc2/C1=N/NC(=O)c1cc2ccccc2[nH]1", "setting": "30 µM", "inhibition": "64.5%"}
{"Structure (SMILES)": "COc1ccc(C(=O)/C=C/c2cccc(Cl)c2)cc1S(N)(=O)=O", "assay": "SRB", "setting": "10 µM", "inhibition": "99%"}
{"Structure (SMILES)": "COc1ccc2c(c1)C(=NNc1nc3ccccc3n(C)c1=O)C(=O)N2", "setting": "30 µM", "inhibition": "48.5%"}
{"Structure (SMILES)": "COc1ccc(C(=O)/C=C/c2cccc3ccccc23)cc1S(N)(=O)=O", "assay": "SRB", "setting": "10 µM", "inhibition": "140%"}
{"Structure (SMILES)": "COc1ccc2c(c1)/C(=N/NC(=O)c1cc3ccccc3[nH]1)C(=O)N2C", "setting": "30 µM", "inhibition": "90.8%"}
{"Structure (SMILES)": "COc1ccc(C(=O)/C=C/c2ccccc2Br)cc1S(N)(=O)=O", "assay": "SRB", "setting": "10 µM", "inhibition": "117%"}
{"Structure (SMILES)": "Cn1c(=O)c(NN=C2C(=O)Nc3ccc(Cl)cc32)nc2ccccc21", "setting": "30 µM", "inhibition": "16.1%"}
{"Structure (SMILES)": "COc1ccccc1/C=C/C(=O)c1ccc(OC)c(S(N)(=O)=O)c1", "assay": "SRB", "setting": "10 µM", "inhibition": "81%"}
{"Structure (SMILES)": "COc1ccc(C2=Nn3c(NN=C4C(=O)Nc5ccc(OC)cc54)nnc3SC2)cc1", "assay": "SRB", "setting": "10 µM", "inhibition": "24%"}
